# Assay results reported in PMC2854536 (Clinical cancer research : an official journal of the …, 2009).
# B1: PEDF: Pigment epithelial-derived factor, native protein, a potent angiogenesis inhibitor (protein, UniProt P36955 20-418, looked up)
# Pigment epithelium-derived …: QNPASPPEEGSPDPDSTGALVEEEDPFFKVPVNKLAAAVSNFGYDLYRVRSSTSPTTNVLLSPLSVATALSALSLGAEQRTESIIHRALYYDLISSPDIHGTYKELLDTVTAPQKNLKSASRIVFEKKLRIKSSFVAPLEKSYGTRPRVLTGNPRLDLQEINNWVQAQMKGKLARSTKEIPDEISILLLGVAHFKGQWVTKFDSRKTSLEDFYLDEERTVRVPMMSDPKAVLRYGLDSDLSCKIAQLPLTGSMSIIFFLPLKVTQNLTLIEESLTSEFIHDIDRELKTVQAVLTVPKLKLSYEGEVTKSLQEMKLQSLFDSPDFSKITGKPIKLTQVEHRAGFEWNEDGAGTTPSPGLQPAHLTFPLDYHLNQPFIFVLRDTDTGALLFIGKILDPRGP
# Legend:
# [1] = system: bFGF-induced angiogenesis; assay: Matrigel plug assay; type: in vivo, nude mice; settings: Matrigel plug with bFGF (Fig. 3C bottom)
# [2] = system: CD95; assay: Immunohistochemistry of Matrigel plug vasculature, CD95; type: in vivo, nude mice; settings: Matrigel plugs with bFGF (Fig. 6A)
# [3] = system: endothelial cells; assay: Cytotoxicity in a 4-hour assay; type: cell-based, Human; settings: P14 at concentrations above 10 nM, data not shown
# [4] = system: bFGF/VEGF-induced angiogenesis; assay: Directed In Vivo Angiogenesis Assay; set-up: species or system nude mice
# How it was run: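 Angioreactors filled with basement membrane extract holding bFGF/VEGF mix plus test peptide, or peptide alone, implanted subcutaneously in both flanks of nude mice, four per animal. PEDF 20 nM and 34-mer 100 nM served as controls. Recovered cells were FITC-lectin labelled and fluorescence read as relative EC invasion. Three independent experiments, normalised to negative control, averaged.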
# [5] = system: HMVEC cells; assay: Endothelial cell apoptosis, TUNEL assay; type: cell-based, Human; settings: overnight, 0.2% FBS, no bFGF, PEDF 10 nM, 34-mer 100 nM (Fig. 2C)
# How it was run: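 Confluent HMVECs (passages 6–9) on coverslips were treated overnight with test peptide in MCDB131 with 0.2% FBS, with or without bFGF 20 ng/ml. PEDF 10 nM and 34-mer 100 nM were controls. TUNEL staining with propidium iodide counterstain. In 3–5 10X fields, TUNEL-positive and total PI-positive cells were counted to give % apoptotic cells.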
molecule,measurement,setting,value
"34-mer: PEDF anti-angiogenic N-terminal surface epitope, amino acid residues 24–57; parental peptide (SPPEEGSPDPDSTGALVEEEDPFFKVPVNKLAAA; UniProt P36955 24-57, looked up, fragment)",EC apoptosis by in situ TUNEL,[1],induced significant levels of EC apoptosis
same,CD95 staining of microvessels,[2],majority of the microvessels stained positive
"P14: PEDF-derived peptide, residues 43–57 of PEDF molecule, acetylated at the N-terminus and amidated at the C-terminus (Ac-EDPFFKVPVNKLAAA-NH2; UniProt P36955 43-57, looked up, fragment)",cytotoxicity,[3],slightly cytotoxic
same,angiogenic activity of the peptide alone,"[4]; DIVAA, without bFGF/VEGF, P<0.05",pro-angiogenic
"P23: PEDF-derived peptide, residues 34–57, acetylated at the N-terminus and amidated at the C-terminus (Ac-DSTGALVEEEDPFFKVPVNKLAAA-NH2; UniProt P36955 34-57, looked up, fragment)",cytotoxicity,[3],no cytotoxic activity
B1,effect on stress-induced apoptosis in low serum,[5],no effect
same,level of vascularization reached,"[4]; DIVAA with bFGF/VEGF mix, P=0.006 (PEDF) and 0.01 (P18)",to the level of BME
